# Compound activity deposited in PubChem by several laboratories.
# Compounds with a hit are over-represented: about 27% of the library has one in this group of screens.
# CYP2C19 activ: cytochrome P450 2C19 (human) activation. recombinant CYP2C19, luciferin-H EGE luminescence; active compounds read high; 0 = fully inhibited enzyme, 1 = untreated enzyme. 96,000 tested, under 10 active. activation factor at 5 µM;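 active = activation factor of at least 2 at 5 µM in the primary screen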
# Cav32 inh: blocks human Cav3.2 T-type calcium channel; O95180; Cav3.2-expressing cells, Fluo-4 calcium fluorescence FDSS; active compounds read low; B-score at 10 µM; actives 4% (n = 100,000);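 active = single-dose well whose peak fluorescence ratio is a statistical outlier from its plate by either plate-standardised score or position-corrected B-score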
# Rev-RRE block: HIV Rev-RRE protein-RNA interaction inhibition. P05866. inhibition, % at 8 µM. actives 0.79% (n = 97,000). Rev peptide-RRE RNA binding, FRET. AID 704;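 active = inhibition above the screen-wide mean plus 3 SD, cut at about 35% in these data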
# Target sequence (P05866 whole entry, looked up): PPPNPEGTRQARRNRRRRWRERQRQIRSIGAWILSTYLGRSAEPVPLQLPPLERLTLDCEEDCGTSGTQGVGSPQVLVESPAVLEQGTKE
#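 System: Cy5-labelled duplex RRE RNA binding fluorescein-labelled HIV Rev peptide; Signal: fluorescein-to-Cy5 FRET, 480 nm excitation; Also added: labelled Rev peptide; Compound: one concentration, 8 µM nominal; Buffer or medium: HEPES pH 7.5 salt buffer with EDTA; Read-out: % inhibition of FRET ratio versus controls; Schedule: 5 min preincubation and 15 min binding, 25 °C.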
# CYP2C9 inhib: inhibitors of human CYP2C9. P11712. CYP2C9 Supersomes, luciferin-H conversion, luminescence. inhibition, % at 5 µM. actives 20% (n = 96,000);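 active = blocking of liver enzyme CYP2C9 beyond about 50% at 5 µM, limit read from the data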
# Target sequence (P11712 whole entry, looked up): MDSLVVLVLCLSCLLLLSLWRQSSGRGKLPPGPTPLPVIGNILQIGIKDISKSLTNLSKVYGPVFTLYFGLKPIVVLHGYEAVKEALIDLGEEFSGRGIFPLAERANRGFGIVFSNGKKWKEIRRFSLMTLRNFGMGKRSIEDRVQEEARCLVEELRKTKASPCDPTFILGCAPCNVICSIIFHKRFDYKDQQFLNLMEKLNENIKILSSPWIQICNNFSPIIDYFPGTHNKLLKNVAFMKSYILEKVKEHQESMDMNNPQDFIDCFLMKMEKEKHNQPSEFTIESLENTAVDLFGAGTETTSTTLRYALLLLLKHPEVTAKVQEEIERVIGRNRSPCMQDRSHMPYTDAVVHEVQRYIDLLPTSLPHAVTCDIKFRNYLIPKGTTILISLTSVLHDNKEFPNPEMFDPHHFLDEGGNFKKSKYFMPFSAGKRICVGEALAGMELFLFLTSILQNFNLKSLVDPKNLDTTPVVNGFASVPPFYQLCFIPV
# CYP2C9 act: increases human cytochrome P450 2C9 activity. AID 1024. recombinant CYP2C9, luciferin-H conversion, luminescence; active compounds read high; factor 1 = untreated enzyme, 0 = blocked. P11712. actives 1.4% (n = 96,000). activation factor at 5 µM;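 active = activation factor of 2 or more for CYP2C9 at a 5 µM dose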
# CYP2C19 inhib: inhibitors of human CYP2C19; P33261; AID 778; inhibition, % at 5 µM; CYP2C19 Supersomes, luciferin-H EGE luminescence, 30 min; actives 21% (n = 96,000);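 active = CYP2C19 inhibition above a set limit at 5 µM in the primary screen, cut at about 50% in these data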
# Hits are given with their value; . = inactive; / = not tested or not shown; [ ] = another dose, or the depositor's remark.
SMILES,CYP2C19 activ,Cav32 inh,Rev-RRE block,CYP2C9 inhib,CYP2C9 act,CYP2C19 inhib
COc1ccc(OC)c(NC(=O)NC2(C(F)(F)F)Oc3ccccc3O2)c1,.,.,.,.,.,.
CCCCNC(=O)c1sc2nc(C)cc(COC)c2c1-n1cccc1,.,/,.,.,.,.
Cc1ccc(Sc2nc(-c3ccccc3)nnc2C(F)(F)F)cc1,.,.,.,.,.,.
COC(=O)C(Cc1ccccc1)NC(=O)CSc1nc(N)cc(=O)[nH]1 (configuration not stated),.,.,.,.,.,.
C=CCc1cc(/C=N\NC(=O)CSc2nnc(CCCc3ccc(OC)c(C)c3)o2)cc(OC)c1O,.,.,.,83,.,86
CC(=O)Oc1cccc(/C=c2\sc3nc(-c4ccco4)nn3c2=O)c1,.,/,.,.,.,.
Fc1ccccc1Cn1nnc2c(NCCc3ccccn3)ncnc21,.,.,/,.,.,.
COC(=O)CSc1nc(C)c(C(C)=O)cc1C#N,.,.,/,.,.,.
Brc1ccc(-c2nn3c(-c4ccncc4)nnc3s2)o1,.,/,/,.,.,69
Nc1cc(=O)[nH]c(SCC(=O)N2CCCc3ccccc32)n1,/,.,.,/,/,/
COc1c(C(CC(C)C)OC(C)=O)ccc2c1C(=O)OCc1cc(C)cc(O)c1O2 (configuration not stated),/,-3.8,/,/,/,/
Cc1cccc2cc(CN(Cc3cccnc3)C(=O)c3ccncc3)c(=O)[nH]c12,.,.,/,61,.,73
Cc1ccccc1NC1=C(C(=O)c2ccccc2)N(C)S(=O)(=O)c2ccccc21,.,.,.,63,.,56
O=C(c1ccco1)N1CCN(S(=O)(=O)c2ccc(Oc3ccccc3)cc2)CC1,.,.,.,84,.,54
Cc1ccc(C2Nc3ccccc3-c3nc4ccccc4n32)o1 (configuration not stated),/,.,.,/,/,/
COCCn1c(SCC(=O)Nc2ccc(Cl)cn2)nc2ccccc21,.,.,.,.,.,90
CCOC(=O)N1CCC(Nc2c(NCCCN(C)Cc3ccccc3)c(=O)c2=O)CC1,.,.,.,.,.,.
O=C(CSc1ccccn1)c1ccc2c(c1)OCO2,.,.,.,.,.,98
Cc1nn(Cc2ccccc2Cl)c(C)c1NC(=O)/C=C/c1cnn(C)c1,.,.,.,.,.,.
O=C(Nc1ccc(-c2nc3cc(Cl)ccc3o2)cc1)C1CCCO1 (configuration not stated),/,.,.,/,/,/
Cc1n[nH]c(C)c1CCCOc1ccccc1,.,.,.,60,.,87
O=C(CCNS(=O)(=O)c1cccc2nonc12)NCc1cccs1,.,.,/,.,2,.
COc1cccc(-c2cc3c(=O)n(-c4ccccc4)c(=S)[nH]c3s2)c1,.,.,.,.,.,.
Cc1ccc2c(c1)C1(OCCO1)C(=O)N2,.,.,.,.,.,.
COc1ccc(OC)c(NC(=O)C2CCCN(S(=O)(=O)c3cccc4nsnc34)C2)c1 (configuration not stated),.,.,.,.,.,67
SMILES,CYP2C19 activ,Cav32 inh,Rev-RRE block,CYP2C9 inhib,CYP2C9 act,CYP2C19 inhib
O=S1(=O)C=C(Oc2ccc(F)cc2)c2ccccc21,.,.,.,.,.,81
N#Cc1c(Cc2cccc3ccccc23)nn(CCO)c1N,/,.,/,/,/,/
NS(=O)(=O)c1ccc(NC(=O)CCc2ccccc2)cc1,.,.,.,.,.,.
CCn1c(CCNC(=O)c2cccs2)nnc1SCC(=O)c1ccc(OC)cc1,/,.,.,/,/,/
Cc1ccc(S(=O)(=O)Nc2ccc3nc(-c4cccn4C)[nH]c3c2)cc1,.,-5.7,.,100,.,100
Cc1cc(C)c2c(n1)sc1c(=O)[nH]c(SCc3ccccc3)nc12,.,.,.,64,.,.
NC(=O)NC(=O)CSc1nnc(-c2ccco2)n1Cc1ccccc1,.,.,.,.,.,.
O=C(CCCCCCN1C(=O)c2ccccc2C1=O)Nc1nccs1,/,.,.,/,/,/
O=C(Cc1cccs1)N1CCCC(c2nc3c(nnn3Cc3cccc(Cl)c3)c(=O)[nH]2)C1 (configuration not stated),.,.,.,96,.,66
C[C@H]1C=C(C(=O)O)O[C@@H](OCc2ccc(CO)cc2)C1,/,.,/,/,/,/
O=C(Nc1nnc(-c2ccccc2)o1)Nc1ccccc1Cl,.,/,/,.,.,56
CCOC(=O)C1CCN(C(=O)CCNC(=O)c2cc(OC)c(OC)c(OC)c2)CC1,.,.,.,.,.,.
O=C(COC(=O)c1ccc(Br)o1)NCCCc1ccccc1,.,.,.,71,.,.
COc1ccccc1-n1cnnc1SCC(=O)Nc1nc(C)c(Cl)cc1Cl,.,.,.,.,.,75
OCCSc1nc(-c2cccnc2)nc2ccccc12,.,.,.,90,.,63
CCOCCCNC(=O)c1cc(C)nn1-c1ccccc1,.,.,/,.,.,.
CC(=O)c1cccc(N(C(=O)c2cnccn2)C(C(=O)NCc2ccccc2)c2ccco2)c1 (configuration not stated),.,.,.,.,.,53
CCC(C)NC(=O)c1ccc(CS(=O)(=O)Cc2ccc(Cl)cc2)o1 (configuration not stated),.,.,.,63.4,.,67.3
COc1cccc(/C=N/n2cncn2)c1OCC#N,.,.,/,.,.,78
Cc1cc(C)n(-c2nc3c(c(=O)n(C)c(=O)n3C)n2CC(O)COc2ccccc2C)n1 (configuration not stated),/,/,.,/,/,/
O=C(CSC1=NCCS1)N1CCOCC1,.,.,.,.,.,.
CCOc1ccc(N(CC(=O)NCc2ccco2)S(C)(=O)=O)cc1,.,.,.,.,.,.
COC(=O)c1cc(C(=O)OC)cc(-n2c(C)cc(C(=O)CC#N)c2C)c1,.,.,/,69,.,.
c1ccc(OCc2nn3c(-c4ccccn4)nnc3s2)cc1,.,.,.,.,.,.
N#CC1=C(N)Oc2c(oc(CO)cc2=O)C1c1cccs1 (configuration not stated),.,.,.,.,.,.
SMILES,CYP2C19 activ,Cav32 inh,Rev-RRE block,CYP2C9 inhib,CYP2C9 act,CYP2C19 inhib
COc1ccccc1N1CCN(C(=O)CSc2ccc3c(C)cc(C)nc3n2)CC1,/,.,.,/,/,/
Cc1ccc(Cl)cc1N1CCN(S(=O)(=O)c2ccc3c(c2)OCCO3)CC1,.,-5.2,.,80,.,.
Cc1cc(C(=O)Nc2c(C)cccc2C)n(-c2ccccc2)n1,.,.,.,.,.,.
COc1ccc(CCCc2nnc(SCC(=O)N/N=C\c3ccc(O)c(OC)c3)o2)cc1C,.,.,.,.,.,.
Cc1ccc(C)c(S(=O)(=O)N2CCN(CC(=O)Nc3cc(C)on3)CC2)c1,.,.,.,.,2.3,.
Clc1ccc(OCCCc2nc(-c3ccncc3)no2)c(Cl)c1,.,.,.,84,.,87
